Active and inactive are the calls of the source. The rule behind the calls is not given here.
Assays:
Prothrombin [1] = biological target: T1, Prothrombin (Homo sapiens, UniProt P00734); assay: Partial allosteric inhibition of human thrombin at 500 uM using spectrozyme TH as substrate pretreated for 10 mins followed by substrate addition by spectrophotometric method relative to control
Prothrombin [2] = biological target: T1, Prothrombin; assay: Partial allosteric inhibition of human thrombin using spectrozyme TH as substrate pretreated for 10 mins followed by substrate addition by spectrophotometric method
Procedure, shortened: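 Chromogenic substrate hydrolysis by thrombin read spectrophotometrically in 20 mM Tris-HCl pH 7.4 with […], 100 mM NaCl and 0.1% PEG 8000 at 25 °C. Sigmoidal fits gave IC50 and efficacy (ΔY). Errors ±1 S.E.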

Prothrombin [3] = biological target: T1, Prothrombin; assay: Partial allosteric inhibition of human thrombin at 300 uM using spectrozyme TH as substrate pretreated for 10 mins followed by substrate addition by spectrophotometric method relative to control
[4] = test system: CCOC(=O)c1c(C)oc2cc(OCCc3ccccc3)c(OCc3oc4cc(OC)c(OS(=O)(=O)O)cc4c3C(=O)OCC)cc12; assay: Non competitive inhibition of human thrombin assessed as substrate Vmax at 1 uM using varying levels of spectrozyme TH as substrate measured after 10 mins by Michaelis-Menten plot analysis (reference value: 51.0 +/- 2.8 mAU/min)
[5] = test system: CCOC(=O)c1c(C)oc2cc(OCCc3ccccc3)c(OCc3oc4cc(OC)c(OS(=O)(=O)O)cc4c3C(=O)OCC)cc12; assay: Non competitive inhibition of human thrombin assessed as substrate Vmax at 10 uM using varying levels of spectrozyme TH as substrate measured after 10 mins by Michaelis-Menten plot analysis (reference value: 51.0 +/- 2.8 mAU/min)
[6] = test system: CCOC(=O)c1c(C)oc2cc(OCCc3ccccc3)c(OCc3oc4cc(OC)c(OS(=O)(=O)O)cc4c3C(=O)OCC)cc12; assay: Non competitive inhibition of human thrombin assessed as substrate Vmax at 40 uM using varying levels of spectrozyme TH as substrate measured after 10 mins by Michaelis-Menten plot analysis (reference value: 51.0 +/- 2.8 mAU/min)
[7] = test system: CCOC(=O)c1c(C)oc2cc(OCCc3ccccc3)c(OCc3oc4cc(OC)c(OS(=O)(=O)O)cc4c3C(=O)OCC)cc12; assay: Non competitive inhibition of human thrombin assessed as substrate Km at 1 uM using varying levels of spectrozyme TH as substrate measured after 10 mins by Michaelis-Menten plot analysis (reference value: 9.3 +/- 2.8 uM)
[8] = test system: CCOC(=O)c1c(C)oc2cc(OCCc3ccccc3)c(OCc3oc4cc(OC)c(OS(=O)(=O)O)cc4c3C(=O)OCC)cc12; assay: Non competitive inhibition of human thrombin assessed as substrate Km at 2 uM using varying levels of spectrozyme TH as substrate measured after 10 mins by Michaelis-Menten plot analysis (reference value: 9.3 +/- 2.8 uM)
[9] = test system: CCOC(=O)c1c(C)oc2cc(OCCc3ccccc3)c(OCc3oc4cc(OC)c(OS(=O)(=O)O)cc4c3C(=O)OCC)cc12; assay: Non competitive inhibition of human thrombin assessed as substrate Km at 10 uM using varying levels of spectrozyme TH as substrate measured after 10 mins by Michaelis-Menten plot analysis (reference value: 9.3 +/- 2.8 uM)
[10] = test system: CCOC(=O)c1c(C)oc2cc(OCCc3ccccc3)c(OCc3oc4cc(OC)c(OS(=O)(=O)O)cc4c3C(=O)OCC)cc12; assay: Non competitive inhibition of human thrombin assessed as substrate Km at 40 uM using varying levels of spectrozyme TH as substrate measured after 10 mins by Michaelis-Menten plot analysis (reference value: 9.3 +/- 2.8 uM)
[11] = test system: CCOC(=O)c1c(C)oc2cc(OCc3ccccc3)c(OCc3oc4cc(OCC5CCCCC5)c(OS(=O)(=O)O)cc4c3C(=O)OCC)cc12; assay: Mixed-type inhibition of human thrombin assessed as substrate Vmax at 1 uM using varying levels of spectrozyme TH as substrate measured after 10 mins by Michaelis-Menten plot analysis (reference value: 48.2 +/- 2.8 mAU/min)
[12] = test system: CCOC(=O)c1c(C)oc2cc(OCc3ccccc3)c(OCc3oc4cc(OCC5CCCCC5)c(OS(=O)(=O)O)cc4c3C(=O)OCC)cc12; assay: Mixed-type inhibition of human thrombin assessed as substrate Vmax at 2 uM using varying levels of spectrozyme TH as substrate measured after 10 mins by Michaelis-Menten plot analysis (reference value: 48.2 +/- 2.8 mAU/min)
[13] = test system: CCOC(=O)c1c(C)oc2cc(OCc3ccccc3)c(OCc3oc4cc(OCC5CCCCC5)c(OS(=O)(=O)O)cc4c3C(=O)OCC)cc12; assay: Mixed-type inhibition of human thrombin assessed as substrate Vmax at 10 uM using varying levels of spectrozyme TH as substrate measured after 10 mins by Michaelis-Menten plot analysis (reference value: 48.2 +/- 2.8 mAU/min)
[14] = test system: CCOC(=O)c1c(C)oc2cc(OCc3ccccc3)c(OCc3oc4cc(OCC5CCCCC5)c(OS(=O)(=O)O)cc4c3C(=O)OCC)cc12; assay: Mixed-type inhibition of human thrombin assessed as substrate Vmax at 40 uM using varying levels of spectrozyme TH as substrate measured after 10 mins by Michaelis-Menten plot analysis (reference value: 48.2 +/- 2.8 mAU/min)
[15] = test system: CCOC(=O)c1c(C)oc2cc(OCc3ccccc3)c(OCc3oc4cc(OCC5CCCCC5)c(OS(=O)(=O)O)cc4c3C(=O)OCC)cc12; assay: Mixed-type inhibition of human thrombin assessed as substrate Km at 1 uM using varying levels of spectrozyme TH as substrate measured after 10 mins by Michaelis-Menten plot analysis (reference value: 8.6 +/- 2.8 uM)
[16] = test system: CCOC(=O)c1c(C)oc2cc(OCc3ccccc3)c(OCc3oc4cc(OCC5CCCCC5)c(OS(=O)(=O)O)cc4c3C(=O)OCC)cc12; assay: Mixed-type inhibition of human thrombin assessed as substrate Km at 2 uM using varying levels of spectrozyme TH as substrate measured after 10 mins by Michaelis-Menten plot analysis (reference value: 8.6 +/- 2.8 uM)
[17] = test system: CCOC(=O)c1c(C)oc2cc(OCc3ccccc3)c(OCc3oc4cc(OCC5CCCCC5)c(OS(=O)(=O)O)cc4c3C(=O)OCC)cc12; assay: Mixed-type inhibition of human thrombin assessed as substrate Km at 10 uM using varying levels of spectrozyme TH as substrate measured after 10 mins by Michaelis-Menten plot analysis (reference value: 8.6 +/- 2.8 uM)
[18] = test system: CCOC(=O)c1c(C)oc2cc(OCc3ccccc3)c(OCc3oc4cc(OCC5CCCCC5)c(OS(=O)(=O)O)cc4c3C(=O)OCC)cc12; assay: Mixed-type inhibition of human thrombin assessed as substrate Km at 40 uM using varying levels of spectrozyme TH as substrate measured after 10 mins by Michaelis-Menten plot analysis (reference value: 8.6 +/- 2.8 uM)

Row | Molecule | inhibition (Prothrombin [1]) | Efficacy (Prothrombin [2]) | IC50 (Prothrombin [2]) | inhibition (Prothrombin [3]) | other results
1 | COc1cc2oc(C)c(C(=O)OCc3ccccc3)c2cc1OS(=O)(=O)O | > 50% | 95% | 168 µM |  | 
2 | CCCOC(=O)c1c(COc2cc3c(C(=O)OCc4ccccc4)c(C)oc3cc2OC)oc2cc(OC)c(OS(=O)(=O)O)cc12 |  | 68% | 4.9 µM | > 50% | 
3 | CCOC(=O)c1c(C)oc2cc(OCc3ccccc3)c(OCc3cccc(S(=O)(=O)O)c3)cc12 | > 50% |  | > 500 µM |  | 
4 | CCOC(=O)c1c(C)oc2cc(OCC3CCCCC3)c(OCc3oc4cc(OCC5CCCCC5)c(OS(=O)(=O)O)cc4c3C(=O)OCC)cc12 |  | 93% | 8.7 µM | > 50% | 
5 | CCOC(=O)c1c(C)oc2cc(OCc3cccc(OCOC)c3)c(OS(=O)(=O)O)cc12 | > 50% | 75.9% | 229 µM |  | 
6 | CCOC(=O)c1c(C)oc2cc(OCc3cccc(OCOC)c3)c(OCc3oc4cc(OC)c(OS(=O)(=O)O)cc4c3C(=O)OCC)cc12 |  | 59% | 4 µM | > 50% | 
7 | CCOC(=O)c1c(C)oc2cc(OCc3cccc(OS(=O)(=O)O)c3)c(OS(=O)(=O)O)cc12 | > 50% |  | > 500 µM |  | 
8 | COc1cc2oc(C)c(C(=O)OCCOS(=O)(=O)O)c2cc1OS(=O)(=O)O | > 50% |  | > 500 µM |  | 
9 | CCOC(=O)c1c(C)oc2cc(OS(=O)(=O)O)c(OCc3oc4cc(OC)c(OS(=O)(=O)O)cc4c3C(=O)OCC)cc12 |  |  | > 300 µM | inactive | 
10 | CCOC(=O)c1c(C)oc2cc(Oc3cccc(OS(=O)(=O)O)c3)c(OCc3oc4cc(OC)c(OS(=O)(=O)O)cc4c3C(=O)OCC)cc12 |  |  | > 300 µM | inactive | 
11 | CCOC(=O)c1c(COc2cc3c(C(=O)OCCc4ccccc4)c(C)oc3cc2OC)oc2cc(OC)c(OS(=O)(=O)O)cc12 |  | 58% | 3.2 µM | > 50% | 
12 | Cc1oc2cc(OCc3ccccc3)c(OS(=O)(=O)O)cc2c1C(=O)O | > 50% |  | > 500 µM |  | 
13 | CCOC(=O)c1c(C)oc2cc(OCc3ccccc3)c(OCc3oc4cc(OC)c(OS(=O)(=O)O)cc4c3C(=O)OCCOS(=O)(=O)O)cc12 |  | 74% | 14 µM | > 50% | 
14 | CCOC(=O)c1c(C)oc2cc(OCc3ccccc3)c(OS(=O)(=O)O)cc12 | > 50% | 72% | 134 µM |  | 
15 | Prothrombin (Homo sapiens) (from UniProt P00734) |  |  |  |  | Vmax [4]: 44.1 mAU/min; Vmax [5]: 30.9 mAU/min; Vmax [6]: 23.7 mAU/min; Km [7]: 8.3 µM; Km [8]: 9.2 µM; Km [9]: 7.4 µM; Km [10]: 6.8 µM; Vmax [11]: 43.8 mAU/min; Vmax [12]: 38.7 mAU/min; Vmax [13]: 32.5 mAU/min; Vmax [14]: 26.5 mAU/min; Km [15]: 8.8 µM; Km [16]: 10.7 µM; Km [17]: 29.7 µM; Km [18]: 61 µM
16 | CCOC(=O)c1c(C)oc2cc(OCc3cccc(OC(C)C)c3)c(OS(=O)(=O)O)cc12 | > 50% |  | > 500 µM |  | 
17 | CCOC(=O)c1c(C)oc2cc(OC)c(OCc3cccc(S(=O)(=O)O)c3)cc12 | > 50% | 101% | 134 µM |  | 
18 | CCOC(=O)c1c(C)oc2cc(OCc3cccc(OC(C)C)c3)c(OCc3oc4cc(OC)c(OS(=O)(=O)O)cc4c3C(=O)OCC)cc12 |  | 57% | 2.6 µM | > 50% | 
19 | CCOC(=O)c1c(C)oc2cc(OCC3CCCCC3)c(OS(=O)(=O)O)cc12 | > 50% |  | > 500 µM |  | 
20 | CCOC(=O)c1c(C)oc2cc(OC)c(OCc3oc4cc(OCC5CCCCC5)c(OS(=O)(=O)O)cc4c3C(=O)OCC)cc12 |  | 77% | 3.8 µM | > 50% | 
21 | CCOC(=O)c1c(C)oc2cc(OCC3CCCCC3)c(OCc3oc4cc(OC)c(OS(=O)(=O)O)cc4c3C(=O)OCC)cc12 |  | 63% | 2.6 µM | > 50% | 
22 | CCOC(=O)c1c(COc2cc3c(C(=O)OCc4ccc(OCOC)cc4)c(C)oc3cc2OC)oc2cc(OC)c(OS(=O)(=O)O)cc12 |  | 66% | 2.6 µM | > 50% | 
23 | COC(=O)c1c(C)oc2cc(OCc3cccc(OS(=O)(=O)O)c3)c(OCc3cccc(S(=O)(=O)O)c3)cc12 | > 50% |  | > 500 µM |  | 
24 | CCOC(=O)c1c(C)oc2cc(OCc3ccc(OC(C)C)cc3)c(OCc3oc4cc(OC)c(OS(=O)(=O)O)cc4c3C(=O)OCC)cc12 |  | 74% | 2.3 µM | > 50% | 
25 | CCOC(=O)c1c(C)oc2cc(OCc3ccccc3)c(OCc3oc4cc(OC)c(OS(=O)(=O)O)cc4c3C(=O)OCC)cc12 |  | 57% | 2 µM | > 50% | 
26 | CCOC(=O)c1c(C)oc2cc(OCc3ccc(OC(C)C)cc3)c(OS(=O)(=O)O)cc12 | > 50% |  | > 500 µM |  | 
27 | CCOC(=O)c1c(C)oc2cc(OCc3ccc(OCOC)cc3)c(OCc3oc4cc(OC)c(OS(=O)(=O)O)cc4c3C(=O)OCC)cc12 |  | 61% | 3.3 µM | > 50% | 
